Experiments:
K562 = assay: Cytotoxicity against human K562 cells after 72 hrs by MTT assay; assay type: functional, cell-based; details: K562, 72 h
In short: (§1)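 Cells grown in RPMI-1640 with 10% heat-inactivated bovine serum, L-glutamine, penicillin/streptomycin and 10 mM HEPES pH 7.4, at 37 °C, 5% CO2. Seeded, allowed to adhere 24 h, then exposed at 0.01–100 µg/mL (tenfold steps) for 72 h, triplicate wells. MTT 4 h, SDS–isobutanol–HCl solubilization 12–20 h. OD 570 nm versus DMSO controls. IC50 by LOGIT.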

HepG2 = assay: Cytotoxicity against human HepG2 cells after 72 hrs by MTT assay; assay type: functional, cell-based; details: HepG2, 72 h; in short: as §1

Structure (SMILES) | IC50 (K562) | IC50 (HepG2)
C/C=C1/C(=O)C[C@@]2(C)[C@@H]3CCC4C(C)(C)[C@@H](NC)CC[C@@]45C[C@@]35CC[C@]12C (stereo partly specified) | 1.7 µM | > 100 µM
C=C1C2CC[C@@H]3[C@]4(CC[C@]5(C)/C(=C\C)C(=O)C[C@@]35C)C[C@]24CC[C@@H]1NC (stereo partly specified) [BIXMICROPHYLLINE B] | 0.37 µM | 0.78 µM
C=C1C2CC[C@@H]3[C@]4(CC[C@]5(C)[C@@H](C(C)=O)[C@H](O)C[C@@]35C)C[C@]24CC[C@@H]1N(C)C (stereo partly specified) [BUXIPPINE K] | 35.3 µM | 57.1 µM
C[C@@H]([C@H]1[C@H](OC(=O)c2ccccc2)C[C@@]2(C)[C@@H]3CCC4[C@@]5(CC[C@H](NC(=O)c6ccccc6)[C@@]4(C)CO)C[C@@]35CC[C@]12C)N(C)C (stereo partly specified) [BUXMICROPHYLLINE E] | > 100 µM | 39.7 µM
CC(C)C(=O)N[C@H]1CC[C@]23C[C@]24CC[C@]2(C)[C@@H]([C@H](C)N(C)C)[C@H](OC(=O)c5ccccc5)C[C@@]2(C)[C@@H]4C=CC3[C@]1(C)CO (stereo partly specified) [BUXMICROPHYLLINE F] | 2.95 µM | 20.1 µM
COc1ccc(/C=C/C(=O)N[C@H]2CC[C@]34C[C@]35CC[C@]3(C)[C@@H]([C@H](C)N(C)C)[C@H](O)C[C@@]3(C)[C@@H]5CCC4[C@]2(C)CO)cc1O (stereo partly specified) [BUXMICROPHYLLINE G] | 4.44 µM | 0.89 µM
C=C1C2CC[C@@H]3[C@]4(CC[C@]5(C)[C@@H](C(C)=O)[C@H](O)C[C@@]35C)C[C@]24CC[C@@H]1NC (stereo partly specified) [CYCLOMICROBUXININE] | > 100 µM | > 100 µM
C/C=C1\C(=O)C[C@@]2(C)[C@@H]3CCC4C(C)(C)[C@@H](NC)CC[C@@]45C[C@@]35CC[C@]12C (stereo partly specified) [Z-buxenone] | 5.61 µM | 14.9 µM

From ChEMBL document CHEMBL1152330, “Cytotoxic triterpenoid alkaloids from Buxus microphylla” (J Nat Prod, 2009)
